Experimental data from ChEMBL document CHEMBL3877264, “Quinolidene-rhodanine conjugates: Facile synthesis and biological evaluation” (Eur J Med Chem, 2017).
Converted amounts (≈) assume the structure as drawn.

Columns and labels:
Format in all cases: functional
Pseudomonas fluorescens [1] = assay: Growth inhibition of Pseudomonas fluorescens NCIM 2036 at 10 ug/ml measured after 8 hrs relative to control; conditions: NCIM 2036, 8 h, read-out: GI
Procedure, shortened: (§1)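 Bacteria grown in LB at 37 °C and 180 rpm to OD 1. Compounds added to wells, then 0.1% inoculum of 1 OD culture (620 nm). Growth read as OD at 620 nm after 8 h for gram-negative and after 12 h for gram-positive strains.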

Staphylococcus aureus [2] = assay: Growth inhibition of Staphylococcus aureus NCIM 2010 at 3 ug/ml measured after 12 hrs relative to control; conditions: NCIM 2010, 12 h, read-out: GI; procedure, shortened: as §1
[3] = Antifungal activity against Cryptococcus neoformans NCIM 576 by standard agar method
Procedure, shortened: (§2)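 MICs determined by standard agar method; DMSO as solvent control.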

Candida albicans = assay: Antifungal activity against Candida albicans NCIM 3471 by standard agar method; procedure, shortened: as §2
Bacillus subtilis [4] = assay: Growth inhibition of Bacillus subtilis NCIM 2079 at 3 ug/ml measured after 12 hrs relative to control; conditions: NCIM 2079, 12 h, read-out: GI; procedure, shortened: as §1
[5] = test system: Mycobacterium tuberculosis; assay: Growth inhibition of Mycobacterium bovis BCG ATCC 35743 at dormant stage measured after 12 days by nitrate reductase dye based two fold dilution method; conditions: BCG str. ATCC 35743, 288 h
Procedure, shortened: (§3)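 M. bovis BCG was grown in Dubos medium and assayed in Mycobacterium pheli minimal medium (pH 6.6), with compounds from DMSO stocks. Incubation lasted 8 days for active and 12 days for dormant cultures. Viability was read by nitrate reductase at 540 nm against cell-free blanks, with vehicle set as 100% growth. Primary screen was at 30, 10 and 3 µg/ml, in triplicate, mean ± SD. MIC was taken from dose-response curves.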

Aspergillus niger = assay: Antifungal activity against Aspergillus niger NCIM 1196 by standard agar method; procedure, shortened: as §2
[6] = test system: Mycobacterium tuberculosis; assay: Growth inhibition of Mycobacterium bovis BCG ATCC 35743 at dormant stage at 10 ug/ml measured after 12 days by nitrate reductase dye based two fold dilution method relative to control; conditions: BCG str. ATCC 35743, 288 h, read-out: GI; procedure, shortened: as §3
[7] = test system: Mycobacterium tuberculosis; assay: Growth inhibition of Mycobacterium bovis BCG ATCC 35743 at active stage measured after 8 days by nitrate reductase dye based two fold dilution method; conditions: BCG str. ATCC 35743, 192 h; procedure, shortened: as §3
Escherichia coli [8] = assay: Growth inhibition of Escherichia coli NCIM 2688 at 30 ug/ml measured after 8 hrs relative to control; conditions: NCIM 2688, 8 h, read-out: GI; procedure, shortened: as §1
[9] = Antifungal activity against Fusarium oxysporum NCIM 1332 by standard agar method; procedure, shortened: as §2
Escherichia coli [10] = assay: Antibacterial activity against Escherichia coli NCIM 2688 measured after 8 hrs; conditions: NCIM 2688, 8 h; procedure, shortened: as §1
[11] = test system: Mycobacterium tuberculosis; assay: Growth inhibition of Mycobacterium tuberculosis H37Ra ATCC 25177 at active stage measured after 8 days by XTT dye based two fold dilution method; conditions: H37Ra ATCC 25177, 192 h
Procedure, shortened: (§4)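 MTB H37Ra was grown in Dubos medium, then exposed in Mycobacterium pheli minimal medium (pH 6.6) to compounds dissolved in DMSO. The assay ended on day 8 (active) or day 12 (dormant). Viable cells were measured by XTT reduction menadione assay at 470 nm, blank-corrected, relative to vehicle control. Triplicates were expressed as mean ± SD. MIC came from dose-response curves.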

Escherichia coli [12] = assay: Growth inhibition of Escherichia coli NCIM 2688 at 10 ug/ml measured after 8 hrs relative to control; conditions: NCIM 2688, 8 h, read-out: GI; procedure, shortened: as §1
Pseudomonas fluorescens [13] = assay: Growth inhibition of Pseudomonas fluorescens NCIM 2036 at 3 ug/ml measured after 8 hrs relative to control; conditions: NCIM 2036, 8 h, read-out: GI; procedure, shortened: as §1
Staphylococcus aureus [14] = assay: Antibacterial activity against of Staphylococcus aureus NCIM 2010 measured after 12 hrs; conditions: NCIM 2010, 12 h; procedure, shortened: as §1
Staphylococcus aureus [15] = assay: Growth inhibition of Staphylococcus aureus NCIM 2010 at 30 ug/ml measured after 12 hrs relative to control; conditions: NCIM 2010, 12 h, read-out: GI; procedure, shortened: as §1
Staphylococcus aureus [16] = assay: Growth inhibition of Staphylococcus aureus NCIM 2010 at 10 ug/ml measured after 12 hrs relative to control; conditions: NCIM 2010, 12 h, read-out: GI; procedure, shortened: as §1
Bacillus subtilis [17] = assay: Growth inhibition of Bacillus subtilis NCIM 2079 at 30 ug/ml measured after 12 hrs relative to control; conditions: NCIM 2079, 12 h, read-out: GI; procedure, shortened: as §1
Escherichia coli [18] = assay: Growth inhibition of Escherichia coli NCIM 2688 at 3 ug/ml measured after 8 hrs relative to control; conditions: NCIM 2688, 8 h, read-out: GI; procedure, shortened: as §1
Pseudomonas fluorescens [19] = assay: Growth inhibition of Pseudomonas fluorescens NCIM 2036 at 30 ug/ml measured after 8 hrs relative to control; conditions: NCIM 2036, 8 h, read-out: GI; procedure, shortened: as §1
Bacillus subtilis [20] = assay: Growth inhibition of Bacillus subtilis NCIM 2079 at 10 ug/ml measured after 12 hrs relative to control; conditions: NCIM 2079, 12 h, read-out: GI; procedure, shortened: as §1
[21] = test system: Mycobacterium tuberculosis; assay: Growth inhibition of Mycobacterium tuberculosis H37Ra ATCC 25177 at dormant stage measured after 12 days by XTT dye based two fold dilution method; conditions: H37Ra ATCC 25177, 288 h; procedure, shortened: as §4
Bacillus subtilis [22] = assay: Antibacterial activity against Bacillus subtilis NCIM 2079 measured after 12 hrs; conditions: NCIM 2079, 12 h; procedure, shortened: as §1
[23] = test system: Mycobacterium tuberculosis; assay: Growth inhibition of Mycobacterium bovis BCG ATCC 35743 at dormant stage at 3 ug/ml measured after 12 days by nitrate reductase dye based two fold dilution method relative to control; conditions: BCG str. ATCC 35743, 288 h, read-out: GI; procedure, shortened: as §3
Aspergillus flavus = assay: Antifungal activity against Aspergillus flavus NCIM 539 by standard agar method; procedure, shortened: as §2
[24] = test system: Mycobacterium tuberculosis; assay: Growth inhibition of Mycobacterium bovis BCG ATCC 35743 at dormant stage at 30 ug/ml measured after 12 days by nitrate reductase dye based two fold dilution method relative to control; conditions: BCG str. ATCC 35743, 288 h, read-out: GI; procedure, shortened: as §3
Pseudomonas fluorescens [25] = assay: Antibacterial activity against Pseudomonas fluorescens NCIM 2036 measured after 8 hrs; conditions: NCIM 2036, 8 h; procedure, shortened: as §1

Structure (SMILES) | inhibition of growth at 10 µg/mL (Pseudomonas fluorescens [1]) | inhibition of growth at 3 µg/mL (Staphylococcus aureus [2]) | MIC [3] | MIC (Candida albicans) | inhibition of growth at 3 µg/mL (Bacillus subtilis [4]) | IC50 [5] | IC90 [5] | MIC (Aspergillus niger) | inhibition of growth at 10 µg/mL [6] | IC50 [7] | IC90 [7] | inhibition of growth at 30 µg/mL (Escherichia coli [8]) | MIC [9] | MIC (Escherichia coli [10]) | IC50 [11] | IC90 [11] | inhibition of growth at 10 µg/mL (Escherichia coli [12]) | inhibition of growth at 3 µg/mL (Pseudomonas fluorescens [13]) | MIC (Staphylococcus aureus [14]) | inhibition of growth at 30 µg/mL (Staphylococcus aureus [15]) | also measured
Cc1ccc2nc(Cl)c(/C=C3\SC(=S)N(CC(=O)O)C3=O)cc2c1 | -7.54% | 0.77% | 125 µg/mL (≈ 330 µM) | 125 µg/mL (≈ 330 µM) | -24.1% | > 30 µg/mL | > 30 µg/mL | 175 µg/mL (≈ 462 µM) | 13.5% | > 30 µg/mL | > 30 µg/mL | -6.72% | 150 µg/mL (≈ 396 µM) | > 30 µg/mL | > 30 µg/mL | > 30 µg/mL | 0.409% | -67.2% | > 30 µg/mL | -5.17% | inhibition of growth at 10 µg/mL (Staphylococcus aureus [16]): -6.18%; inhibition of growth at 30 µg/mL (Bacillus subtilis [17]): 1.48%; inhibition of growth at 3 µg/mL (Escherichia coli [18]): -1.08%; inhibition of growth at 30 µg/mL (Pseudomonas fluorescens [19]): 13.2%; inhibition of growth at 10 µg/mL (Bacillus subtilis [20]): -6.38%; IC50 [21]: > 30 µg/mL; IC90 [21]: > 30 µg/mL; MIC (Bacillus subtilis [22]): > 30 µg/mL; inhibition of growth at 3 µg/mL [23]: 14.9%; MIC (Aspergillus flavus): 150 µg/mL (≈ 396 µM); inhibition of growth at 30 µg/mL [24]: -0.24%; MIC (Pseudomonas fluorescens [25]): > 30 µg/mL
O=C1NC(=S)S/C1=C\c1cc2ccccc2nc1Cl | -9.65% | -15.7% | 50 µg/mL (≈ 163 µM) | 150 µg/mL (≈ 489 µM) | 7.53% | > 30 µg/mL | > 30 µg/mL | 100 µg/mL (≈ 326 µM) | -22.1% | > 30 µg/mL | > 30 µg/mL | -28.5% | 100 µg/mL (≈ 326 µM) | > 30 µg/mL | > 30 µg/mL | > 30 µg/mL | -14.7% | -17.5% | > 30 µg/mL | -28.2% | inhibition of growth at 10 µg/mL (Staphylococcus aureus [16]): -21.3%; inhibition of growth at 30 µg/mL (Bacillus subtilis [17]): 0.707%; inhibition of growth at 3 µg/mL (Escherichia coli [18]): -40.6%; inhibition of growth at 30 µg/mL (Pseudomonas fluorescens [19]): 5.4%; inhibition of growth at 10 µg/mL (Bacillus subtilis [20]): 0.915%; IC50 [21]: > 30 µg/mL; IC90 [21]: > 30 µg/mL; MIC (Bacillus subtilis [22]): > 30 µg/mL; inhibition of growth at 3 µg/mL [23]: -80.1%; MIC (Aspergillus flavus): 150 µg/mL (≈ 489 µM); inhibition of growth at 30 µg/mL [24]: -43.1%; MIC (Pseudomonas fluorescens [25]): > 30 µg/mL
Cc1ccc2cc(/C=C3\SC(=S)N(CCC(=O)O)C3=O)c(Cl)nc2c1 | 17.1% | -6.25% | 150 µg/mL (≈ 382 µM) | 25 µg/mL (≈ 63.6 µM) | -6.11% | > 30 µg/mL | > 30 µg/mL | 150 µg/mL (≈ 382 µM) | 7.51% | > 30 µg/mL | > 30 µg/mL | 10.3% | 100 µg/mL (≈ 255 µM) | > 30 µg/mL | > 30 µg/mL | > 30 µg/mL | 28.8% | 5.88% | > 30 µg/mL | -15% | inhibition of growth at 10 µg/mL (Staphylococcus aureus [16]): -17.8%; inhibition of growth at 30 µg/mL (Bacillus subtilis [17]): -7.94%; inhibition of growth at 3 µg/mL (Escherichia coli [18]): 18.5%; inhibition of growth at 30 µg/mL (Pseudomonas fluorescens [19]): 6.75%; inhibition of growth at 10 µg/mL (Bacillus subtilis [20]): -5.45%; IC50 [21]: > 30 µg/mL; IC90 [21]: > 30 µg/mL; MIC (Bacillus subtilis [22]): > 30 µg/mL; inhibition of growth at 3 µg/mL [23]: 19.1%; MIC (Aspergillus flavus): 150 µg/mL (≈ 382 µM); inhibition of growth at 30 µg/mL [24]: -9.18%; MIC (Pseudomonas fluorescens [25]): > 30 µg/mL
Cc1ccc2nc(Cl)c(/C=C3\SC(=S)N(CCC(=O)O)C3=O)cc2c1 | 1.64% | -9.82% | 175 µg/mL (≈ 445 µM) | 50 µg/mL (≈ 127 µM) | -20.6% | > 30 µg/mL | > 30 µg/mL | 100 µg/mL (≈ 255 µM) | -7.25% | > 30 µg/mL | > 30 µg/mL | -49% | 100 µg/mL (≈ 255 µM) | > 30 µg/mL | > 30 µg/mL | > 30 µg/mL | -47.6% | 5.35% | > 30 µg/mL | -19.6% | inhibition of growth at 10 µg/mL (Staphylococcus aureus [16]): -13.6%; inhibition of growth at 30 µg/mL (Bacillus subtilis [17]): -31.1%; inhibition of growth at 3 µg/mL (Escherichia coli [18]): -37.5%; inhibition of growth at 30 µg/mL (Pseudomonas fluorescens [19]): -6.24%; inhibition of growth at 10 µg/mL (Bacillus subtilis [20]): -25.6%; IC50 [21]: > 30 µg/mL; IC90 [21]: > 30 µg/mL; MIC (Bacillus subtilis [22]): > 30 µg/mL; inhibition of growth at 3 µg/mL [23]: -7.58%; MIC (Aspergillus flavus): 150 µg/mL (≈ 382 µM); inhibition of growth at 30 µg/mL [24]: -14.8%; MIC (Pseudomonas fluorescens [25]): > 30 µg/mL
